Data set [1] deals with T1, σ2 receptor (Rattus norvegicus, UniProt Q5U3Y7).
T1 sequence (Q5U3Y7 1-176): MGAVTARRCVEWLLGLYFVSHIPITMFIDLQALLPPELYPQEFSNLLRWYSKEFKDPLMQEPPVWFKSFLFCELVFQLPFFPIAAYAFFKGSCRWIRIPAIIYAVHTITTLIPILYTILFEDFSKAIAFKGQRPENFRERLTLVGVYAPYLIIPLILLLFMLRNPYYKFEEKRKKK
Type of data set: binding. Conditions: for increase of selectivity for σ2 compared to 26 / increase of σ2 binding affinity compared to 26: relative to nonsubstituted 1H-[1,2,3]triazole carboxamide analogue 26; for lower binding affinity for σ2 receptor than corresponding methoxy-substituted congeners: 39e and 39f versus 39b and 39c.

Data set [2] concerns EMT-6 murine breast cancer cells. In words: functional assay: cell viability. Type of data set: cell-based. As to conditions: for cytotoxicity (in words): EMT-6 cells, cell viability assay. Summed up:
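EMT-6 murine breast cancer cells grown in DMEM with 10% FBS and penicillin/streptomycin at 37 °C, 5% CO2; seeded 5 × 10^3 cells/well 24 h before dosing. Test compound in DMSO serially diluted in medium (final DMSO ≤1.0%), 24 or 48 h exposure. MTS reagent 1–2 h at 37 °C, A490. Viability relative to untreated cells; EC50 from dose–response curves; triplicate, mean ± SEM of three experiments.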

Molecules are shown by their SMILES.

With `COc1cccc(Cn2cc(C(=O)NCCCCN3CCc4cc(OC)c(OC)cc4C3)nn2)c1` [39b, N-(4-(6,7-Dimethoxy-3,4-dihydro-1H-isoquinolin-2-yl)butyl)-1-(3-methoxybenzyl)-1H-1,2,3-triazole-4-carboxamide], in data set [1], the “increase of selectivity for σ2 compared to 26” value (“increase of selectivity for σ2” for short) worked out at 110 fold and the “increase of σ2 binding affinity compared to 26” value (“increase of σ2 binding affinity” for short) stood at 96 fold. As to `COc1cc2c(cc1OC)CN(CCCCNC(=O)c1cn(-c3ccccc3OC)nn1)CC2` [24d, N-(4-(6,7-Dimethoxy-3,4-dihydro-1H-isoquinolin-2-yl)butyl)-1-(2-methoxyphenyl)-1H-1,2,3-triazole-4-carboxamide], in data set [1], the “increase of selectivity for σ2” value was found to be 817 fold and the “increase of σ2 binding affinity” value is on record as 682 fold. `COc1cc2c(cc1OC)CN(CCCCNC(=O)c1cn(Cc3cccc(O)c3)nn1)CC2` [39e, N-(4-(6,7-Dimethoxy-3,4-dihydro-1H-isoquinolin-2-yl)butyl)-1-(3-hydroxybenzyl)-1H-1,2,3-triazole-4-carboxamide]: the “lower binding affinity for σ2 receptor than corresponding methoxy-substituted congeners” value in data set [1] amounted to 2 fold.

Regarding `COc1ccc(Cn2cc(C(=O)NCCCCN3CCc4cc(OC)c(OC)cc4C3)nn2)cc1` [39c, N-(4-(6,7-Dimethoxy-3,4-dihydro-1H-isoquinolin-2-yl)butyl)-1-(4-methoxybenzyl)-1H-1,2,3-triazole-4-carboxamide], in data set [1], the “increase of selectivity for σ2” value was 63 fold and the “increase of σ2 binding affinity” value is given as 205 fold. Regarding `COc1cc2c(cc1OC)CN(CCCCNC(=O)c1cc(-n3cc(CN(C)C)nn3)ccc1OCCF)CC2` [compound 65, N-(4-(6,7-Dimethoxy-3,4-dihydroisoquinolin-2(1H)-yl)butyl)-5-(4-((dimethylamino)methyl)-1H-1,2,3-triazol-1-yl)-2-(2-fluoroethoxy)benzamide], in data set [1] (65 versus lead compound 8), the “σ2 binding affinity lower than lead compound 8” value stood at 14 fold. Besides, in data set [1] (65 versus lead compound 9), the “σ2 binding affinity lower than lead compound 9” value worked out at 89 fold. For `COc1ccccc1Cn1cc(C(=O)NCCCCN2CCc3cc(OC)c(OC)cc3C2)nn1` [39a, N-(4-(6,7-Dimethoxy-3,4-dihydro-1H-isoquinolin-2-yl)butyl)-1-(2-methoxybenzyl)-1H-1,2,3-triazole-4-carboxamide], in data set [1], the “increase of selectivity for σ2” value stood at 198 fold and the “increase of σ2 binding affinity” value is given as 105 fold. `COc1ccc(-n2cc(C(=O)NCCCCN3CCc4cc(OC)c(OC)cc4C3)nn2)cc1` [24f, N-(4-(6,7-Dimethoxy-3,4-dihydro-1H-isoquinolin-2-yl)butyl)-1-(4-methoxyphenyl)-1H-1,2,3-triazole-4-carboxamide]: the “cytotoxicity (in words)” value in data set [2] is “did not induce cytotoxicity”. The “agonist/antagonist classification at the σ2 receptor” value in data set [2] (based on cytotoxicity in EMT-6 cells relative to siramesine) is reported as “antagonist”. For the same compound, the “increase of σ2 binding affinity” value in data set [1] amounted to 186 fold. Consider `COc1cc2c(cc1OC)CN(CCCCNC(=O)c1cn(Cc3ccc(O)cc3)nn1)CC2` [39f, N-(4-(6,7-Dimethoxy-3,4-dihydro-1H-isoquinolin-2-yl)butyl)-1-(4-hydroxybenzyl)-1H-1,2,3-triazole-4-carboxamide], for which the “lower binding affinity for σ2 receptor than corresponding methoxy-substituted congeners” value in data set [1] is on record as 2 fold.

Regarding `Fc1ccc(-n2cc(CCCCN3CCC4(CC3)OCc3ccccc34)c3ccccc32)cc1` [siramesine, reference compound], in data set [2], the “cytotoxicity (in words)” value is given as “potent cytotoxicity”. For the compound `COc1cccc(-n2cc(C(=O)NCCCCN3CCc4cc(OC)c(OC)cc4C3)nn2)c1` [24e, N-(4-(6,7-Dimethoxy-3,4-dihydro-1H-isoquinolin-2-yl)butyl)-1-(3-methoxyphenyl)-1H-1,2,3-triazole-4-carboxamide], in data set [1], the “increase of selectivity for σ2” value is on record as 629 fold and the “increase of σ2 binding affinity” value came out at 341 fold. Turning to `COc1cc2c(cc1OC)CN(CCCCNC(=O)c1cn(Cc3ccccc3)nn1)CC2` [39d, 1-Benzyl-N-(4-(6,7-dimethoxy-3,4-dihydro-1H-isoquinolin-2-yl)-butyl)-1H-1,2,3-triazole-4-carboxamide], in data set [1], the “increase of selectivity for σ2” value came to 34 fold and the “increase of σ2 binding affinity” value came out at 82 fold. On to `COc1cccc(Cn2cc(C(=O)NCCN3CCc4cc(OC)c(OC)cc4C3)nn2)c1` [40e, N-(2-(6,7-Dimethoxy-3,4-dihydro-1H-isoquinolin-2-yl)ethyl)-1-(3-methoxybenthyl)-1H-1,2,3-triazole-4-carboxamide], for which the “σ2 binding affinity lower than the 4-carbon spacer congeners” value in data set [1] (2-carbon spacer 40a–40f versus 24d–24f and 39a–39c) is 20 fold.

(Values after PMC6818095 (Journal of medicinal chemistry, 2014).)
